# Most compounds without a hit are left out; they make up all but 2.3% or so of the library.
# PLC-gamma1 inh: blocks human PLC-gamma1 enzyme activity; P19174; purified PLC-gamma1, fluorogenic substrate, fluorescence; inhibition, % at 12.2 µM; hit rate 0.84% among 370,000; AID 720700; in the data active means inhibition above about 9.5%
# Target sequence (P19174 whole entry, looked up): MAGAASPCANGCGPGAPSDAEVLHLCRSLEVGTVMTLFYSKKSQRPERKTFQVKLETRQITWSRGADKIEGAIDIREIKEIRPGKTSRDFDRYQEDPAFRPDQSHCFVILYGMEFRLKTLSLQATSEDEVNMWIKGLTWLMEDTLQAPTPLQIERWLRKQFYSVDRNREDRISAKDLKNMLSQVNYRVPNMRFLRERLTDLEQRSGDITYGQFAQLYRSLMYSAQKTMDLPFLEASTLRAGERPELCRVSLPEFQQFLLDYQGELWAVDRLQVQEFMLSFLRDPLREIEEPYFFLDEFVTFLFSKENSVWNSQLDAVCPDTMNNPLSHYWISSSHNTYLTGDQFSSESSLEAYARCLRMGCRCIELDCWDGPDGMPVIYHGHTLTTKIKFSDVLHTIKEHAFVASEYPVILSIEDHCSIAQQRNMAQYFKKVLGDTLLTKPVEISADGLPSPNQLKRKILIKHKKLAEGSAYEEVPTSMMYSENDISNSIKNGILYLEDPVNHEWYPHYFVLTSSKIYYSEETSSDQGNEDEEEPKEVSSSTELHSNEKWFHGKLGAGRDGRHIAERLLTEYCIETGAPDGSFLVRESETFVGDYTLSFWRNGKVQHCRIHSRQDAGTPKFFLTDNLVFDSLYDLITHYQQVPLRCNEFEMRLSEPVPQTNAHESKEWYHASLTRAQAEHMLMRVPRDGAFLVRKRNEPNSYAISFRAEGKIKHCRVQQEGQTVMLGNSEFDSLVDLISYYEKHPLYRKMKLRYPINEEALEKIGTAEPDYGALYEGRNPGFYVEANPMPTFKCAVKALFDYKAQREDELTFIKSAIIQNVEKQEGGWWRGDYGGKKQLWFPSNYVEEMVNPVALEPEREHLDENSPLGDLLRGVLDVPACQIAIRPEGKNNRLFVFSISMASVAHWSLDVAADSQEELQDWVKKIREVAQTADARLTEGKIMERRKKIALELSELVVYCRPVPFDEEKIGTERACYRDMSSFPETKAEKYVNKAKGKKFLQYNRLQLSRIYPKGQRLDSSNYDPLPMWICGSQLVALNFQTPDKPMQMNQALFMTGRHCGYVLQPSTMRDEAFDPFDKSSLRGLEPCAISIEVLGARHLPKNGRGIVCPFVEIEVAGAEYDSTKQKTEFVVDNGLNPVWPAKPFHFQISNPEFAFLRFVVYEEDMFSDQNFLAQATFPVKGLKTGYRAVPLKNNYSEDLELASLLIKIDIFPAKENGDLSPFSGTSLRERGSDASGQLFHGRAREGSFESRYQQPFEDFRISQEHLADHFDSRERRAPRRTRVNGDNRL
# ADAM10 inh: inhibits human ADAM10 | O14672 | recombinant ADAM10, EDANS/DABCYL FRET peptide cleavage, 3 h | inhibition, % at 7 µM | hit rate 0.62% among 370,000;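 active means inhibition above a per-campaign cutoff equal to the mean of compounds falling between control-based bounds plus 3 SD, cut at about 20% in these data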
# PLCb3 inh: inhibitors of human phospholipase C beta3 | Q01970 | Purified PLC-beta3, fluorogenic substrate, fluorescence | inhibition, % at 12.2 µM | hit rate 0.18% among 370,000; in the data active means inhibition above about 11%
# TbMetRS inhib: blocks T. brucei methionyl-tRNA synthetase activity. purified T. brucei MetRS, ATP depletion, Kinase-Glo luminescence. inhibition, % at 11.9 µM. hit rate 0.4% among 360,000. AID 624268;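 active means inhibition above a per-plate cutoff of the control wells' mean inhibition plus 3 SD, cut at about 5.5% in these data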
#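 technique = Kinase-Glo luminescence, ATP depletion format | system = purified MetRS (methionyl-tRNA synthetase) enzyme from Trypanosoma brucei | timing = 15 min preincubation, 2 h reaction, all 25 °C | evaluation = percent inhibition versus plate control medians | dosing = single dose, 11.9 µM final nominal, 0.9% final DMSO | also added = substrates ATP, L-methionine and bulk Escherichia coli tRNA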
# ADAM17 inh: inhibits human ADAM17; inhibition, % at 6.95 µM; recombinant ADAM17, EDANS/DABCYL FRET peptide cleavage; P78536; hit rate 0.83% among 370,000;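 active means inhibition above the mean of compounds lying between control limits plus 3 SD, set per campaign, cut at about 8.5% in these data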
# ADAM10 counter: inhibits human ADAM10 in ADAM17 exosite counter-screen. shares compounds with ADAM17 inh. recombinant ADAM10, EDANS/DABCYL FRET peptide cleavage, 3 h. inhibition, % at 6.95 µM. hit rate 47% among 2,900. AID 743256;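 active means mean inhibition over the triplicate runs exceeds the activity threshold set in the earlier primary screen, cut at about 20% in these data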
# ADAM17 confirm: confirmation of inhibitors of human ADAM17; shares compounds with ADAM17 inh; recombinant ADAM17, EDANS/DABCYL QFRET peptide cleavage; inhibition, % at 6.95 µM; hit rate 65% among 2,900;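 active means mean inhibition across replicates above the hit cutoff set in the primary screen, cut at about 8.5% in these data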
# Numbers stand for hits; i = inactive; nt = no result given.
SMILES,PLC-gamma1 inh,ADAM10 inh,PLCb3 inh,TbMetRS inhib,ADAM17 inh,ADAM10 counter,ADAM17 confirm
CCOc1cc(/C=N/NC(=O)COc2ccc(Cl)cc2)ccc1OS(=O)(=O)c1ccccc1,i,i,i,i,14.3,37.1,16.9
CCOc1ccc(NS(=O)(=O)c2ccc3c(c2)CCN3C(=O)CCC(=O)O)cc1,i,i,i,i,9.8,i,i
Cc1c(NC(=O)COc2cccc3c2OC(C)(C)C3)c(=O)n(-c2ccccc2)n1C,i,i,i,i,i,nt,nt
COC(=O)[C@@H]1C[C@H]2CC[C@H](O)C[C@H]2N1Cc1ccccc1OC(=O)c1cccs1,i,i,i,i,10.9,i,i
CC(=O)NCCOc1nc(N(C)C)nc(N2CCOCC2)n1,i,i,i,i,i,nt,nt
COc1ccccc1NC(=O)Cn1nnc(-c2ccccc2NS(=O)(=O)c2ccccc2)n1,i,i,i,i,9.3,36.7,21.6
COc1ccc(-c2nn(-c3ccccc3)cc2/C=N/NC(=O)c2cccc(S(=O)(=O)Nc3ccccc3Cl)c2)cc1,i,i,i,i,9.2,i,i
CCOC(=O)C1CCCN(C(=O)c2cc(C)oc2C)CC1 (stereo unspecified),i,i,i,i,i,nt,nt
COc1ccc(CNC(=O)C/C(C)=N/NC(=O)Cc2ccc(OC)c(OC)c2)cc1,i,i,i,i,9.9,i,i
CN(CCc1ccccc1)C(=O)c1ccc(NC(=O)Cc2ccc(NC(=O)C3CCN(C(=O)C4CC4)CC3)cc2)cc1,i,i,i,i,i,nt,nt
CC1(C(=O)Nc2cccc(Oc3ccccc3)c2)Cc2c(-c3ccc4c(c3)OCO4)ccnc2O1 (stereo unspecified),i,i,i,i,i,nt,nt
Cc1ccc(-c2cc(C(F)F)n3ncc(C(=O)N4CCN(c5cccc(C)c5C)CC4)c3n2)cc1,i,i,i,i,i,nt,nt
CC1=C(C(=O)N(C)C)CC(CC(=O)NCCCCc2ccccc2)C(=O)N1Cc1ccc(C(C)(C)C)cc1 (stereo unspecified),i,i,i,i,11.3,26.1,12.3
O=C(Nc1ccc(Oc2ccccc2)cc1)c1ccc2sc([C@H]3C[C@H](O)[C@@H](CO)O3)nc2c1,i,i,i,i,i,nt,nt
O=S(=O)(NC1=NCCC1)c1cccc(NS(=O)(=O)c2ccc(F)c(Cl)c2)c1,i,i,i,i,i,nt,nt
Cc1ccc(-n2nc3c(=O)n(CCCC(=O)NCc4ccccc4F)nc(C)c3c2C)cc1,i,i,i,i,i,nt,nt
COc1cccc(CNc2ccc(S(=O)(=O)Nc3nccs3)cc2)c1O,i,i,i,i,i,nt,nt
COc1ccccc1N=C1SCC(=O)N1Cc1ccco1,i,i,i,i,8.9,i,i
Cc1cccc(NC(=O)c2nc[nH]c2C(=O)N[C@@H](CC(C)C)C(=O)OC(C)(C)C)c1,i,i,i,i,11,30,16
CCCc1ccc(C(O)c2ncc(-c3ccccc3F)[nH]2)cc1 (stereo unspecified),i,i,i,i,9.2,i,i
Cn1c(SCC(=O)N2CCN(c3ccccc3)CC2)nnc1-c1ccncc1,i,i,i,i,i,nt,nt
Cn1c(COc2ccccc2)nnc1SCC(=O)Nc1ccccc1-c1ccccc1,i,i,i,nt,i,nt,nt
CC1C(=O)C(C)C(c2cc(Cl)ccc2O)NC1c1cc(Cl)ccc1O (stereo unspecified),i,i,i,i,9.6,32.5,16.5
NC(=O)c1c(N)[nH]c(C(=O)c2ccccc2)c1-c1ccccc1Cl,i,i,i,nt,i,nt,nt
Cc1ccc(NC2=C(Cl)C(=O)OC2OC(=O)c2ccc(C)cc2)cc1 (stereo unspecified),i,i,i,i,9.0,i,12
C[C@H](c1ccccc1)N1C[C@H](COCc2ccccc2)Oc2cc(N3CC[C@@H](O)C3)ccc2S1(=O)=O,i,i,i,i,9.8,28.8,15.2
Cc1cccc(Nc2nc(NCCCN3CCOCC3)nc(N)c2[N+](=O)[O-])c1,i,i,i,i,i,nt,nt
Cc1cccc(OCc2nnc(SCC(=O)Nc3cccc(C(=O)N4CCOCC4)c3)n2C)c1C,i,i,i,i,10.3,i,i
Cn1cccc1/C=C1\SC(=S)N(NC(=O)c2ccc(F)cc2)C1=O,i,i,i,i,12.5,i,i
